Results gathered from unrelated publications.
Lines come from different studies, so protocols differ.
MAOB: Amine oxidase [flavin-containing] B (MAOB, Homo sapiens, UniProt P27338)
HRH1: Histamine H1 receptor (HRH1, Homo sapiens, UniProt P35367)
PADI4: Protein-arginine deiminase type-4 (PADI4, Homo sapiens, UniProt Q9UM07)
CA9: Carbonic anhydrase 9 (CA9, Homo sapiens, UniProt Q16790)
PKN1: Serine/threonine-protein kinase N1 (PKN1, Homo sapiens, UniProt Q16512)

O=[N+]([O-])c1ccc(O[C@H]2O[C@H](CO)[C@@H](O)[C@H](O)[C@@H]2O)cc1
Km (Beta-mannosidase (Bacteroides thetaiotaomicron, UniProt Q8AAK6); enzyme activity, substrate, absorbance; pH 5.6): 390 µM

O=C(Nc1ccccc1)c1cc([N+](=O)[O-])ccc1O
inhibition (MAOB; enzyme activity, inhibitor; 1 µM, 20 min): 2%

CN(C)CCOC1c2ccccc2C=Cc2ccccc21
koff (HRH1; binding): 0.00015 s⁻¹

N=C(CF)NCCC[C@H](NC(=O)c1ccc(-c2ccccc2)cc1)c1nn[nH]n1
kinact/KI (PADI4; enzyme activity, inhibitor): 3.5 M⁻¹ s⁻¹

CCOc1ccc(C(=O)Nc2ccc([N+](=O)[O-])cc2C(F)(F)F)cc1OCC
inhibition (MAOB; enzyme activity, inhibitor; 1 µM, 20 min): 62%

CCOC(=O)C1CSc2[nH]c(=O)sc2C1c1cn(-c2ccccc2)nc1-c1ccccc1 (stereo not drawn)
inhibition (CA9; enzyme activity, inhibitor; 10 nM): 15.6%

N=C(N)NCCC[C@H](NC(=O)[C@H](Cc1ccccc1)NC(=O)[C@@H](N)Cc1c[nH]cn1)C(=O)N[C@@H](Cc1c[nH]c2ccccc12)C(=O)O
Emax (Melanocortin receptor 5 (Mus musculus, UniProt P41149); cAMP, agonist; HEK293): 85%

CCOc1ccc(C(=O)Nc2ccc(Br)cc2)cc1OCC
inhibition (MAOB; enzyme activity, inhibitor; 1 µM, 20 min): 13%

COc1cc2ncnc(Nc3cccc(Cl)c3)c2cc1OC.CS(=O)(=O)O
activity vs control (PKN1; enzyme activity, inhibitor; 1 µM): 99%

Cc1ccc(-c2nn(-c3ccccc3)cc2C2c3sc(=O)[nH]c3SC3C(=O)N(c4ccccc4)C(=O)C32)cc1 (stereo not drawn)
inhibition (CA9; enzyme activity, inhibitor; 0.1 µM): 39%

COc1cc(NC(C)=O)c(Cl)cc1C(=O)Nc1nccs1
inhibition (Beta-1 adrenergic receptor (ADRB1, Homo sapiens, UniProt P08588); cell-free assay; 10 µM): 2.5%

CC(C)(C)n1nnc([C@H](CCCNC(=N)CCl)NC(=O)c2ccccc2C(=O)O)n1
kinact/KI (PADI4; enzyme activity, inhibitor): 423 M⁻¹ s⁻¹

O=C1NC(=S)C(=Cc2cn(-c3ccccc3)nc2-c2ccc(Br)cc2)S1
inhibition (CA9; enzyme activity, inhibitor; 10 nM): 12%

Cn1cc(-c2cc3c(N4CCN(c5ncc([C@@](C)(N)c6ccc(F)cc6)cn5)CC4)ncnn3c2)cn1
activity vs control (PKN1; enzyme activity, inhibitor; 1 µM): 87%

O=C(Nc1ccccc1)c1ccccc1O
inhibition (MAOB; enzyme activity, inhibitor; 1 µM, 20 min): 5%

CCC(=O)NCC[C@@H]1CCc2cc(O)c3c(c21)CCO3
Km (Sulfotransferase 1A1 (SULT1A1, Homo sapiens, UniProt P50225); enzyme activity, substrate; pH 7): 19.2 µM

COc1cc([N+](=O)[O-])ccc1NC(=O)c1ccc(Cl)cc1
inhibition (MAOB; enzyme activity, inhibitor; 1 µM, 20 min): 14%

CNC(=O)c1cccc2cc(Oc3ccnc4cc(OCC5(N)CC5)c(OC)cc34)ccc12
activity vs control (PKN1; enzyme activity, inhibitor; 1 µM): 92%

CN1CCC(C2c3ccccc3C=Cc3ccccc32)CC1
kon (HRH1; binding): 667000 M⁻¹ s⁻¹

N=C(CCl)NCCC[C@H](NC(=O)c1ccccc1)c1nn[nH]n1
kinact/KI (PADI4; enzyme activity, inhibitor): 287 M⁻¹ s⁻¹

Cc1cc(N)ccc1NC(=O)c1ccccc1
inhibition (MAOB; enzyme activity, inhibitor; 1 µM, 20 min): -2%

COc1ccc2nc3ccc(Cl)cc3c(SCCCN)c2c1.Cl.Cl
activity vs control (PKN1; enzyme activity, inhibitor; 1 µM): 84%

O=C(Nc1ccc([N+](=O)[O-])cc1)c1cc(Cl)ccc1O
inhibition (MAOB; enzyme activity, inhibitor; 1 µM, 20 min): 66%

CO[C@@H]1[C@H](N(C)C(=O)c2ccccc2)C[C@H]2O[C@]1(C)n1c3ccccc3c3c4c(c5c6ccccc6n2c5c31)C(=O)NC4
activity vs control (PKN1; enzyme activity, inhibitor; 1 µM): -1%
